For assay [1], the target named is Runt domain - CBFβ interaction (Homo sapiens, UniProt Q01196). The assay is described as follows: FRET assay of Cerulean-Runt domain and Venus-CBFβ binding. The essentials: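 Purified Cerulean-Runt domain and Venus-CBFβ fusion proteins were used in a competition FRET format. Test compounds displace CBFβ binding to the Runt domain. Initial screening of compounds was at 200 µM.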

A further assay concerns Cerulean-Runt domain. The assay is described as follows: Saturation transfer difference. The format is binding. Conditions: STD NMR.
Assay [2] deals with hematopoietic stem and progenitor cell (HSPC) formation in zebrafish embryos. Kind of assay: HSPC formation in zebrafish embryos. The format is in vivo.
Assay [3] has as its system Kasumi-1 cells. Kind of assay: MTT cell viability assay, Kasumi-1. The format is cell-based, human. Conditions: 48 hours in culture. The essentials:
(§1)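 Leukemia cell lines were treated with test compound, with DMSO vehicle and staurosporine positive-control arms, and viability was read by MTT. Mean of triplicates ± SD, two independent experiments. One-way ANOVA excluding staurosporine, then Dunnett's test against DMSO-treated cells (P ≤ 0.05).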
(Formazan colour is commonly taken as a measure of viable cells.)

The test system of another assay is 720 T-ALL cell line. The assay is described as follows: MTT cell viability assay, 720 T-ALL. The format is cell-based, mouse. Conditions: 48 hours. Summed up: as §1
Another assay deals with Jurkat. Kind of assay: MTT cell viability assay, Jurkat. The class given is cell-based, human. Conditions: 48 hours. Summed up:
as §1

A further assay deals with 8946 T-ALL cell line. Kind of assay: MTT cell viability assay, 8946. Conditions: 48 hours. The class given is cell-based, murine. The essentials:
as §1

Assay [4] deals with Kasumi-1 cells. Kind of assay: DAPI flow cytometry of dead/live Kasumi-1 cells. The class given is cell-based, human. The following applies: 48 hours in culture. In general terms: A flow cytometer gives signals particle by particle.
Assay [5] concerns AML1-ETO9a + NRas^G12D AML cells. Kind of assay: CFU-C assay, murine AML1-ETO9a + NRasG12D AML cells. The format is cell-based, mouse. Conditions: methylcellulose, colonies counted 7 days after plating. The essentials:
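Leukemic cells came from a secondary recipient of spleen cells. The primary recipient had received fetal liver cells transduced with AML1-ETO9a and NRasG12D retroviruses. 20,000 cells were plated in methylcellulose with various test compound concentrations (DMSO final 0.2%). Colonies were counted at day 7. Triplicates per concentration, two experiments, SD. One-way ANOVA with Dunnett's test versus DMSO.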

The test system of assay [6] is normal mouse bone marrow cells. The assay is described as follows: CFU-C assay, normal mouse bone marrow cells. The format is cell-based. The following applies: methylcellulose, colonies counted 7 days after plating.
The test system of assay [7] is t(8;21) positive human AML samples. Kind of assay: CFU-C assay, primary human t. The format is cell-based. The following applies: five samples, methylcellulose, colonies counted 14 days after plating. Summed up: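 Primary AML specimens (pheresis or bone marrow mononuclear cells) were plated in methylcellulose with various test compound concentrations. Colonies were scored 14 days after plating. Triplicate cultures per concentration, two experiments. Significance versus DMSO by one-way ANOVA with Dunnett's multiple-comparison test.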

Assay [8] relates to normal bone marrow mononuclear cells (BM-MNCs). Kind of assay: CFU-C assay, normal human bone marrow mononuclear cells. The class given is cell-based. Conditions: methylcellulose, colonies counted 14 days after plating.
The subject of another assay is 720 T-ALL cells. Kind of assay: qPCR gene expression in 720 T-ALL cells. The class given is cell-based, mouse. Conditions: 720 T-ALL cells treated for 16 hours. The essentials:
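720 T-ALL cells were exposed to test compound for 16 h and transcript levels quantified by qPCR relative to DMSO-treated cells. Triplicate means ± SD, two experiments. One-way ANOVA with Dunnett's comparison against DMSO.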
In general terms: Quantitative PCR measures a nucleic acid by following its amplification.

The subject of the next assay is CBFβ-Runx. The following applies: ref [44]; cited from earlier work.

Entries after “also recorded” stand apart in the source; their conditions may differ.

Sequence of Runt domain - CBFβ interaction (Q01196 50-178 limits assumed): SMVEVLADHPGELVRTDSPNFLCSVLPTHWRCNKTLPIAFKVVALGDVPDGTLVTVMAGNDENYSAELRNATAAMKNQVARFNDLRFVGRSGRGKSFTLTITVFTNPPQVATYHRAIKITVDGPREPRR

Turning to `Sc1nnc(-c2ccccc2)s1` [4b, 5-phenyl-1,3,4-thiadiazole-2(3H)-thione], the IC50 in assay [1] stood at 11 ± 1.3 µM.

In the case of `CSc1nnc(-c2ccccc2F)s1` [6a, 2-(2-fluorophenyl)-5-(methylthio)-1,3,4-thiadiazole], in assay [1] (Cerulean-Runt domain and Venus-CBFβ at 100 nM), the “activity in the FRET assay” value is on record as “complete loss of activity”.

As to `S=c1[nH]nc(-c2ccc(-c3cccc(Cl)c3)o2)s1` [AI-8–45], the “saturation transfer effect / binding to Runt domain” value with Cerulean-Runt domain is on record as “in close contact with the protein”. Also, the “Flk1:dsRed+Myb:Gfp+ HSPCs in the VDA at 36 hpf” value in assay [2] (Tg(kdrl:dsred;cmyb:egfp) embryos, 2.5 µM, 12 to 36 hpf, flow cytometry) is reported as “decreased”. For the same molecule, the “number of CD41:Gfp+ HSPCs in the CHT at 48 hpf” value in assay [2] (Tg(−6.0itga2b:egfp) embryos, treated 18 to 48 hpf, compared to AI-7–54 treated controls) was “decreased”. Moreover, the “growth of Kasumi-1 cells (MTT)” value in the assay on Kasumi-1 cells [3] is given as “significantly reduced the growth; also recorded: inhibit proliferation”. Also, in the assay with 720 T-ALL cell line, the “growth of 720 T-ALL cells (MTT)” value was “significantly reduced the growth; also recorded: inhibit proliferation”. In the assay with Jurkat, the “growth of Jurkat cells (MTT)” value is “significantly reduced the growth; also recorded: inhibit proliferation”. In the assay with 8946 T-ALL cell line, the “growth of 8946 T-ALL cells (MTT)” value was “significantly reduced the growth; also recorded: inhibit proliferation”. In addition, the “percentage of DAPI-positive dead cells” value with Kasumi-1 cells [4] is “statistically significant and dose-dependent increase”. In addition, in assay [5], the “colony formation of AML1-ETO9a + NRasG12D AML cells” value is “significantly reduced colony formation”. Also, in [6], the “colony formation by normal mouse bone marrow cells” value is reported as “Neither AI-8–45 nor AI-9–54 had any effect”. Further, the “colony numbers of t(8;21) positive human AML samples” value in assay [7] is given as “significantly reduced the colony numbers”. In assay [8], the “colony numbers of normal bone marrow mononuclear cells” value is recorded as “but not that of normal bone marrow mononuclear cells”. Besides, the “expression of Deptor, Cdkn1a, Dhcr24, Cebpa, Csf1r (qPCR)” value with 720 T-ALL cells is “affected”.

As for `O=C1CN=C(c2ccc[nH]2)c2cc(Cl)ccc2N1` [Ro5-3335], the “inhibitor of CBFβ-Runx” value in the assay on CBFβ-Runx was “inhibitor of CBFβ-Runx”.

A word on the IC50: it is the concentration that inhibits the measured activity by half. Lower therefore signals greater potency in that assay.

The values above are taken from article PMC6005736 (Leukemia & lymphoma, 2017).
